Test results: article PMC3781598 (Pharmaceutical research, 2013)

Assay: Metabolic stability in knockout mouse lung microsomes
Assay type: in vitro ADME
Method in brief: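 Microsomes from B6 Cyp2a(4/5)bgs-null (CYP2A/CYP2B knockout) or side-by-side wild-type mouse lung and liver, at 0.1 mg protein/ml. Buffer was 50 mM potassium phosphate pH 7.4, 3 mM MgCl2, 1 mM EDTA. […] Parent loss by LC/MS/MS. Single-exponential kel converted to T1/2; CLint = kel × volume/mg protein.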

[1] = B6 Cyp2a(4/5)bgs-Null, mouse, lung microsomes from knockout mice, pH 7.4

Fc1cccc(Cl)c1CN1CCOCC1 [Compound 7, 4-(2-chloro-6-fluorobenzyl)morpholine]
increase in metabolic stability, transgenic vs wild type lung microsomes (0.1 mg/ml protein): 5 fold
half-life at 1 μM [1]: 11.2 h
microsomal CLint at 1 μM [1]: 10.4 µL/min/mg
